Source: ChEMBL document CHEMBL3272099, “Antibacterial activity of N-(beta-styryl) formamides related to tuberin” (J Med Chem, 1978)
≈ marks a conversion by molar mass, not a printed value. Calls of active or inactive are those of the source. No cut-off for these calls is given here.

Columns and labels:
Mycolicibacterium phlei [1] = assay: Antibacterial activity against Mycobacterium phlei at 640 ug/ml; assay type: functional, organism-based
Staphylococcus aureus [2] = assay: Antibacterial activity against Staphylococcus aureus at 200 ug/ml; assay type: functional, organism-based
[3] = C18 corasil-octanol partition coefficient, log P of the compound in 0.01 M phosphate buffer at pH 7 by LC on C18 Corasil coated with 1-octanol; conditions: octanol/0.01 M phosphate buffer (C18 Corasil-octanol)
[4] = C18 corasil-25 wt % MeOH partition coefficient, log K of the compound in 0.001 M phosphate buffer; conditions: pH 7.4
Mycolicibacterium phlei [5] = assay: Antibacterial activity against Mycobacterium phlei; assay type: functional
Summary of the method: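 MIC by standard agar dilution, run in duplicate; estimated standard deviation under 0.15 log units; reported as log 1/MIC (molar).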

Staphylococcus aureus [6] = assay: Antibacterial activity against Staphylococcus aureus; assay type: functional

| SMILES | Activity (Mycolicibacterium phlei [1]) | Activity (Staphylococcus aureus [2]) | logD [3] | log K [4] | MIC (Mycolicibacterium phlei [5]) [mg/L] | MIC (Staphylococcus aureus [6]) [mg/L] |
| --- | --- | --- | --- | --- | --- | --- |
| O=CN/C=C/c1ccco1 | inactive | inactive |  |  |  |  |
| CN(C)c1ccc(/C=C/NC=O)cc1 |  | inactive | 2.03 | 0.48 | 640 (≈ 3360 µM) |  |
| CCCCOc1ccc(/C=C/NC=O)cc1 |  | inactive | 3.32 | 1.62 | 80 (≈ 365 µM) |  |
| O=CN/C=C/c1cccc2ccccc12 |  | inactive |  |  | 80 (≈ 406 µM) |  |
| O=CN/C=C/c1ccc(I)cc1 |  |  | 3.18 | 1.14 | 160 (≈ 586 µM) | 200 (≈ 732 µM) |
| CC(C)(C)c1ccc(/C=C/NC=O)cc1 |  |  | 3.82 | 1.71 | 80 (≈ 394 µM) | 200 (≈ 984 µM) |
| O=CN/C=C/c1ccc(S(=O)(=O)c2ccccc2)cc1 |  | inactive | 1.95 | 0.78 | 320 (≈ 1110 µM) |  |
| O=CN/C=C/c1ccc(C(F)(F)F)cc1 |  |  | 3.06 | 1.09 | 80 (≈ 372 µM) | 100 (≈ 465 µM) |
| CC(C)Oc1ccc(/C=C/NC=O)cc1 |  | inactive | 2.61 | 0.93 | 320 (≈ 1560 µM) |  |
| O=CN/C=C/c1ccc(O)cc1 | inactive | inactive |  |  |  |  |
| O=CN/C=C/c1ccccc1 |  |  | 1.95 | 0.21 | 640 (≈ 4350 µM) | 50 (≈ 340 µM) |
| CCN(CC)c1ccc(/C=C/NC=O)cc1 |  | inactive | 2.9 |  | 320 (≈ 1470 µM) |  |
| O=CN/C=C/c1ccc(Cl)cc1 |  |  | 2.7 | 0.79 | 80 (≈ 440 µM) | 200 (≈ 1100 µM) |
| O=CN/C=C/c1ccc([N+](=O)[O-])cc1 |  |  | 1.94 | 0.24 | 320 (≈ 1670 µM) | 3 (≈ 15.6 µM) |
| CC(=O)Oc1ccc(/C=C/NC=O)cc1 |  | inactive | 1.32 | 0.16 | 640 (≈ 3120 µM) |  |
| O=CN/C=C/c1ccc2ccccc2c1 |  | inactive | 3.22 | 1.16 | 20 (≈ 101 µM) |  |
| CCCCC/C=C/NC=O |  | inactive |  |  | 40 (≈ 283 µM) |  |
| O=CN/C=C/c1ccc(F)cc1 |  | inactive | 2.11 | 0.33 | 160 (≈ 969 µM) |  |
| CCOc1ccc(/C=C/NC=O)cc1 |  | inactive | 2.31 | 0.65 | 40 (≈ 209 µM) |  |
| Cc1ccc(/C=C/NC=O)cc1 |  | inactive | 2.45 | 0.66 | 40 (≈ 248 µM) |  |
| O=CN/C=C/c1ccc(Br)cc1 |  |  | 2.87 | 0.96 | 160 (≈ 708 µM) | 100 (≈ 442 µM) |
| N#Cc1ccc(/C=C/NC=O)cc1 |  | inactive | 1.62 | 0.04 | 640 (≈ 3720 µM) |  |
| COc1ccc(/C=C/NC=O)cc1 |  | inactive | 1.94 | 0.28 | 80 (≈ 451 µM) |  |
| O=CN/C=C/C1CCCCC1 |  | inactive |  |  | 160 (≈ 1040 µM) |  |
| CSc1ccc(/C=C/NC=O)cc1 |  |  | 2.55 | 0.77 | 40 (≈ 207 µM) | 100 (≈ 517 µM) |
| O=CN/C=C/c1cccs1 |  |  |  |  | 320 (≈ 2090 µM) | 25 (≈ 163 µM) |
